The record followed here is ChEMBL document CHEMBL1938279, “Synthesis and evaluation of macrocyclic diarylether heptanoid natural products and their analogs” (Bioorg Med Chem Lett, 2012).

Calls of active or inactive are those of the source. The rule behind the calls is not given here.

Experiment [1] in a line: Inhibition of NF-kappaB activation in human TNFalpha-stimulated A549 cells preincubated for 2 hrs before TNFalpha challenge measured after 7 hrs post stimulation by luciferase reporter gene assay. The class given is cell-based. In short, it runs like this:
(§1)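 Stable κB-luciferase-expressing A549 cells; NF-κB transcription activity read as luciferase signal; single concentration of 20 μM and dose-response experiments.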

Experiment [2] relates to A549. The experiment in a line: Inhibition of NF-kappaB activation in human TNFalpha-stimulated A549 cells at 20 uM preincubated for 2 hrs before TNFalpha challenge measured after 7 hrs post stimulation by luciferase reporter gene assay. The class given is cell-based. In short, it runs like this:
as §1
For orientation: Reporter assays use an easily measured gene product as a stand-in for the process of interest.

Experiment [3] concerns Hs 766. Nature of the experiment: Growth inhibition of human Hs766T cells at 20 uM after 5 days by alamar blue assay. It counts as functional, cell-based. In short, it runs like this: (§2)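 Hs 766T and PANC-1 pancreatic tumour cells given test agent alone or combined with gemcitabine; growth inhibition measured; data representative of three independent experiments, mean ± SD.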
Background: Resazurin is reduced to fluorescent resorufin, in cell work by metabolically active cells.

Experiment [4] concerns PANC-1. The experiment in a line: Growth inhibition of human PANC1 cells at 20 uM after 5 days by alamar blue assay. It counts as functional, cell-based. Put shortly: as §2
In experiment [5] the test system is HEK293. The experiment in a line: Inhibition of TNFalpha-stimulated IkappaBalpha protein expression in HEK293 cells at 50 uM after 30 mins by Western blot analysis. It counts as functional, cell-based. Particulars: Homo sapiens. Put shortly: (§3)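 HEK 293 cells stimulated with TNF-α with or without test agent; IκBα protein levels assessed by Western blotting at set times after stimulation.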
For orientation: Immunoblotting shows a protein as a band on a membrane.

The test system of experiment [6] is Hs 766. The experiment in a line: Potentiation of gemcitabine-induced cytotoxicity against human Hs766T cells assessed as cell growth inhibition at 20 uM after 5 days by alamar blue assay. It counts as functional, cell-based. Put shortly:
as §2

Experiment [7] has as its system HEK293. The experiment in a line: Inhibition of TNFalpha-stimulated IkappaBalpha protein expression in HEK293 cells at 50 uM after 120 mins by Western blot analysis. It counts as functional, cell-based. The settings on record: Homo sapiens. Put shortly:
as §3

The test system of experiment [8] is PANC-1. The experiment in a line: Potentiation of gemcitabine-induced induction of apoptosis in human PANC1 cells assessed as activation of caspase 3/7 after 48 hrs by caspase-Glo 3 assay. It counts as functional, cell-based. In short, it runs like this: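 PANC-1 cells treated with test agent alone or combined with gemcitabine; caspase 3/7 activity read after 48 hr as apoptosis marker; representative of two independent experiments, mean ± SD.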

Experiment [9] relates to PANC-1. The experiment in a line: Potentiation of gemcitabine-induced cytotoxicity against human PANC1 cells assessed as cell growth inhibition at 20 uM after 5 days by alamar blue assay. It counts as functional, cell-based. In short, it runs like this:
as §2

In experiment [10] the test system is HEK293. The experiment in a line: Inhibition of TNFalpha-stimulated IkappaBalpha protein expression in HEK293 cells at 50 uM after 60 mins by Western blot analysis. It counts as functional, cell-based. The settings on record: Homo sapiens. Put shortly:
as §3

Consider `COc1ccc2c(c1OC)C(=O)O[C@@H]2[C@H]1c2c(cc3c(c2OC)OCO3)CCN1C` [NOSCAPINE], for which, in experiment [1], the IC50 (in general, the concentration at which inhibition is half-maximal) worked out at 65.2 µM.
The same measure, in the same setting: next, `COc1cc2ccc1Oc1cc(ccc1OC)CCC(O)CCCC2` (centres undefined) [PLATYCARYNOL]: 36.4 µM.
On the same count and under the same terms, next, `COc1cc(/C=C/C(=O)CC(=O)/C=C/c2ccc(O)c(OC)c2)ccc1O` [CURCUMIN]: 20.3 µM; `C=C1C(=O)O[C@@H]2C3O[C@]3(C)CC/C=C(\C)CC[C@@H]12` (some centres undefined): 4.7 µM.
On to `COc1ccc2cc1Oc1cc(ccc1OC)CCC(=O)CCCC2`, for which the inhibition result in [2], in [5], in experiment [7] and in experiment [10] was “Active” throughout. The “growth inhibition (GI)” value in experiment [3] and in experiment [4] was “inactive” each time. For the same molecule, the “growth inhibition (GI)” value in experiment [6] and in [9] was “Active” in each case. The outcome in [8] was Active. In experiment [1], this molecule displayed an IC50 of 14.3 µM.
